The source made the active and inactive calls. The calls are words filed in the database; no cut-off is given here.
Assays:
SGC-7901 [1] = experiment: Induction of apoptosis in human SGC7901 cells assessed as late apoptotic cells at 15 uM incubated for 36 hrs by Annexin V-FITC/propidium iodide staining-based flow cytometric analysis (reference value: 3.69 %); assay type: functional
SGC-7901 [2] = experiment: Induction of apoptosis in human SGC7901 cells assessed as early apoptotic cells at 7.5 uM incubated for 36 hrs by Annexin V-FITC/propidium iodide staining-based flow cytometric analysis (reference value: 2.74 %); assay type: functional
SGC-7901 [3] = experiment: Induction of apoptosis in human SGC7901 cells assessed as viable cells at 7.5 uM incubated for 36 hrs by Annexin V-FITC/propidium iodide staining-based flow cytometric analysis (reference value: 93.2 %); assay type: functional; conditions: read-out: Activity
dsDNA = experiment: Binding affinity to 5'-AGGGGAGGCGAGGAGGGGCGTGGCCGG-3'/3'-TCCCCTCCGCTCCTCCCCGCACCGGCC-5' dsDNA (unknown origin) by circular dichroism spectroscopic analysis; assay type: nucleic-acid assay; conditions: Homo sapiens
How it was run: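 Target duplex annealed at 95 °C, held 24 h in pH 7.0 buffer (10 mM sodium cacodylate, 100 mM NaCl, 0.5% DMSO), then degassed. Compound titrated in at compound:DNA ratios 0.0–3.0, room temperature, 15 min equilibration per addition. CD read 225–400 nm in a 5 mm quartz cell at 100 nm/min, 5.0 nm bandwidth. Average of three parallel runs.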

A549 = experiment: Induction of apoptosis in human A549 cells assessed as necrotic cells at 7.5 uM incubated for 36 hrs by Annexin V-FITC/propidium iodide staining-based flow cytometric analysis (reference value: 0.31 %); assay type: functional
SGC-7901 [4] = experiment: Induction of apoptosis in human SGC7901 cells assessed as necrotic cells at 15 uM incubated for 36 hrs by Annexin V-FITC/propidium iodide staining-based flow cytometric analysis (reference value: 0.34 %); assay type: functional
GISTT1 = experiment: Down regulation of c-kit gene expression at translational level in human GIST-T1 cells at 5 uM; assay type: functional, cell-based
SGC-7901 [5] = experiment: Induction of apoptosis in human SGC7901 cells assessed as early apoptotic cells at 15 uM incubated for 36 hrs by Annexin V-FITC/propidium iodide staining-based flow cytometric analysis (reference value: 2.74 %); assay type: functional

Activity (dsDNA): Active
SMILES: CC(=O)Nc1cn(C)c(C(=O)Nc2cn(C)c(C(=O)Nc3cc(C(=O)Nc4cn(C)c(C(=O)NCCC(=O)Nc5cn(C)c(C(=O)Nc6cn(C)c(C(=O)NCC[C@@H](N)C(=O)Nc7cc(C(=O)Nc8cc(C(=O)NC[C@@H](O)CC(=O)Nc9cc(C(=O)Nc%10cn(C)c(C(=O)Nc%11cc(C(=O)Nc%12cc(C(=O)NCCC(=O)NCCCN(C)C)n(C)c%12)n(C)c%11)n%10)n(C)c9)n(C)c8)n(C)c7)n6)n5)n4)n(C)c3)n2)n1.Cl.Cl
Activity (SGC-7901 [1]): 12.8%
Activity (SGC-7901 [2]): 32.4%
viability at 7.5 µM (SGC-7901 [3]): 56.4%
Activity (A549): 2.76%
Activity (SGC-7901 [4]): 1.83%
Activity (GISTT1): Active
Activity (SGC-7901 [5]): 41.7%
